Source: ChEMBL document CHEMBL4270591, “Exploitation of new chalcones and 4H-chromenes as agents for cancer treatment” (Eur J Med Chem, 2018)

Assays:
[1] = Cytotoxicity against human MCF10A cells assessed as cell viability at 30 uM after 72 hrs by sulforhodamine B assay relative to control; assay type: cell-based, MCF-10A; details: read-out: Activity
MCF7 [2] = assay: Anticancer activity against human MCF7 cells assessed as cell viability at 10 uM after 72 hrs by sulforhodamine B assay relative to control; assay type: functional; details: MCF7, 72 h, read-out: Activity
[3] = Cytotoxicity against human MCF10A cells assessed as cell viability at 10 uM after 72 hrs by sulforhodamine B assay relative to control; assay type: cell-based, MCF-10A; details: read-out: Activity
Hs-578T [4] = assay: Anticancer activity against human Hs 578T cells assessed as cell viability at 30 uM after 72 hrs by sulforhodamine B assay relative to control; assay type: functional; details: read-out: Activity
MCF7 [5] = assay: Anticancer activity against human MCF7 cells assessed as cell viability at 30 uM after 72 hrs by sulforhodamine B assay relative to control; assay type: functional; details: MCF7, 72 h, read-out: Activity
Hs-578T [6] = assay: Anticancer activity against human Hs 578T cells assessed as cell viability at 10 uM after 72 hrs by sulforhodamine B assay relative to control; assay type: functional; details: read-out: Activity
MCF-10A = assay: Cytotoxicity against human MCF10A cells after 72 hrs by sulforhodamine B assay; assay type: cell-based
Method in brief: (§1)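 Cells seeded at 3000 cells/100 µL per well, left to adhere overnight (18-20 h), then exposed to a range of compound concentrations for 72 h. Vehicle control was 0.5% DMSO. Cytotoxicity was read by sulforhodamine B at 490 nm, with 690 nm as background. IC50 came from sigmoidal variable-slope nonlinear regression on log-transformed data, from at least three independent experiments, each in triplicate.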

Hs-578T [7] = assay: Anticancer activity against human Hs 578T cells after 72 hrs by sulforhodamine B assay; assay type: functional, cell-based; method in brief: as §1
MCF7 [8] = assay: Anticancer activity against human MCF7 cells after 72 hrs by sulforhodamine B assay; assay type: functional, cell-based; details: MCF7, 72 h; method in brief: as §1

| SMILES | viability at 72 h, 30 µM [1] | viability at 10 µM (MCF7 [2]) | viability at 72 h, 10 µM [3] | viability at 30 µM (Hs-578T [4]) | viability at 30 µM (MCF7 [5]) | viability at 10 µM (Hs-578T [6]) | IC50 (MCF-10A) | IC50 (Hs-578T [7]) | IC50 (MCF7 [8]) |
| --- | --- | --- | --- | --- | --- | --- | --- | --- | --- |
| COc1cccc(C(=O)/C=C/c2cc(Br)cc(OC)c2O)c1 | 47% | 77.3% | 33.5% | 69.8% | 63.1% | 74.2% |  |  |  |
| Cc1ccc(C(=O)/C=C/c2cccc(Br)c2)cc1 |  | 60.4% |  |  | 34% |  |  |  |  |
| COc1cc(Br)cc2c1OC(N)=C(C#N)C2CC(=O)c1ccc(C)cc1 (stereo not drawn) |  | 116% |  |  | 52.8% |  |  |  |  |
| COC(=O)C1=C(N)Oc2c(OC)cc(Br)cc2C1CC(=O)c1ccc(Cl)cc1 (stereo not drawn) | 47.8% | 80.3% | 40.9% | 90.2% | 33.8% | 63% |  |  |  |
| COc1cc(Br)cc2c1OC(N)=C(C#N)C2CC(=O)c1ccccc1 (stereo not drawn) | 45.9% | 99.1% | 45.9% | 155% | 36.7% | 100% |  |  |  |
| COC(=O)C1=C(N)Oc2c(OC)cc(Br)cc2C1CC(=O)c1ccc(Br)cc1 (stereo not drawn) |  | 50.2% |  |  | 31.9% |  |  |  |  |
| COC(=O)C1=C(N)Oc2c(OC)cc(Br)cc2C1CC(=O)c1cccc(OC)c1 (stereo not drawn) |  | 142% |  |  | 94.9% |  |  |  |  |
| N#CC1=C(N)Oc2ccc(Br)cc2C1CC(=O)c1ccc(Br)cc1 (stereo not drawn) | 43.6% | 47.2% | 32.6% | 93.8% | 34.2% | 67.6% | 14.7 µM | 16.5 µM | 7.24 µM |
| COc1cc(Br)cc(/C=C/C(=O)c2ccccc2)c1O | 40.7% | 67% | 34.4% | 106% | 28.1% | 46.9% |  |  |  |
| COc1cccc(C(=O)CC2C(C#N)=C(N)Oc3ccc(Br)cc32)c1 (stereo not drawn) | 43.7% | 51.2% | 101% | 37.9% | 34.4% | 71.5% | 18.9 µM | 10.3 µM | 5.94 µM |
| COc1cccc(C(=O)/C=C/c2cc(Cl)ccc2O)c1 |  | 38.2% |  |  | 26.3% |  |  |  |  |
| Cc1ccc(C(=O)/C=C/c2cc(Br)ccc2O)cc1 | 49.4% | 27.3% | 32.4% | 46.7% | 31.8% | 55.8% | 6.52 µM | 1.6 µM | 2 µM |
| COc1cc(Br)cc(/C=C/C(=O)c2ccc(Br)cc2)c1O |  | 64.6% |  |  | 48.3% |  |  |  |  |
| COc1cc(Br)cc(/C=C/C(=O)c2ccc(Cl)cc2)c1O | 47.8% | 53.3% | 35.2% | 60.3% | 28% | 53.8% | 12.1 µM | 5.33 µM | 5.15 µM |
| COC(=O)C1=C(N)Oc2ccc(Cl)cc2C1CC(=O)c1ccccc1 (stereo not drawn) |  | 87.2% |  |  | 44.2% |  |  |  |  |
| O=C(/C=C/c1ccccc1O)c1ccccc1 |  | 71.9% |  |  | 32.1% |  |  |  |  |

| SMILES | viability at 72 h, 30 µM [1] | viability at 10 µM (MCF7 [2]) | viability at 72 h, 10 µM [3] | viability at 30 µM (Hs-578T [4]) | viability at 30 µM (MCF7 [5]) | viability at 10 µM (Hs-578T [6]) | IC50 (MCF-10A) | IC50 (Hs-578T [7]) | IC50 (MCF7 [8]) |
| --- | --- | --- | --- | --- | --- | --- | --- | --- | --- |
| N#CC1=C(N)Oc2ccccc2C1CC(=O)c1ccccc1 (stereo not drawn) |  | 82.7% |  |  | 78.6% |  |  |  |  |
| Cc1ccc(C(=O)CC2C(C#N)=C(N)Oc3ccc(Cl)cc32)cc1 (stereo not drawn) | 53.3% | 85.5% | 41.8% | 155% | 49% | 92.3% |  |  |  |
| COc1cc(Br)cc(/C=C/C(=O)c2ccc(C)cc2)c1O | 148% | 96.8% | 155% | 64.2% | 61.5% | 84.6% |  |  |  |
| O=C(/C=C/c1cc(F)cc(F)c1O)c1ccccc1 | 41.4% | 110% | 37.4% | 114% | 37.6% | 96.5% |  |  |  |
| COC(=O)C1=C(N)Oc2ccc(Br)cc2C1CC(=O)c1ccc(Br)cc1 (stereo not drawn) | 43.2% | 72.5% | 39.9% | 94.8% | 34.8% | 90% |  |  |  |
| COC(=O)C1=C(N)Oc2ccc(Br)cc2C1CC(=O)c1ccccc1 (stereo not drawn) |  | 107% |  |  | 41.3% |  |  |  |  |
| Cc1ccc(C(=O)CC2C(C#N)=C(N)Oc3ccc(Br)cc32)cc1 (stereo not drawn) | 33.5% | 69% | 133% | 46.3% | 32.3% | 88.8% |  |  |  |
| COc1cccc2c1C(=O)c1c(O)c3c(c(O)c1C2=O)C[C@@](O)(C(=O)CO)C[C@@H]3O[C@H]1C[C@H](N)[C@H](O)[C@H](C)O1 [DOXORUBICIN] |  |  |  |  |  |  | 1.54 µM | 0.52 µM |  |
| COC(=O)C1=C(N)Oc2c(OC)cccc2C1CC(=O)c1ccc(Cl)cc1 (stereo not drawn) |  | 89.8% |  |  | 63.8% |  |  |  |  |
| COc1cc(Br)cc2c1OC(N)=C(C#N)C2CC(=O)c1ccc(Cl)cc1 (stereo not drawn) | 41.6% | 49.6% | 36.8% | 90.7% | 33.3% | 90.7% |  |  |  |
| N#CC1=C(N)Oc2c(F)cc(F)cc2C1CC(=O)c1ccccc1 (stereo not drawn) | 128% | 99.6% | 53.8% | 144% | 76.9% | 92.4% |  |  |  |
| COC(=O)C1=C(N)Oc2ccc(Br)cc2C1CC(=O)c1ccc(Cl)cc1 (stereo not drawn) |  | 67.6% |  |  | 32.4% |  |  |  |  |
| COc1ccc(O)c(/C=C/C(=O)c2ccc(Cl)cc2)c1 | 48% | 86.9% | 35.7% | 102% | 29.3% | 106% |  |  |  |
| COc1cc(Br)cc2c1OC(N)=C(C#N)C2CC(=O)c1ccc(Br)cc1 (stereo not drawn) |  | 39.7% |  |  | 33.1% |  |  |  |  |
| Cc1ccc(C(=O)/C=C/c2cc(F)cc(F)c2O)cc1 |  | 33.9% |  |  | 35.3% |  |  |  |  |
